Reference: ChEMBL document CHEMBL1148326, “Chemometric studies on the bactericidal activity of quinolones via an extended VolSurf approach” (2004)

How the values were obtained:
Type in all cases: functional
Escherichia coli = assay: Antibacterial activity was evaluated against Escherichia coli
Summary of the method: (§1)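 MIC against aerobic bacteria, measured at Bayer AG, by standard agar dilution or broth microdilution per NCCLS M7-A5 guidelines. MIC taken as lowest concentration visibly inhibiting growth after in vitro incubation, read when untreated culture growth becomes visible; expressed as log 1/C.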

Pseudomonas aeruginosa = assay: Antibacterial activity was evaluated against Pseudomonas aeruginosa; summary of the method: as §1
Enterococcus faecalis [1] = assay: Antibacterial activity evaluated against Enterococcus faecalis; summary of the method: as §1
Staphylococcus aureus = assay: Antibacterial activity was evaluated against Staphylococcus aureus; summary of the method: as §1
Enterococcus faecalis [2] = assay: Antibacterial activity was evaluated against Enterococcus faecalis; summary of the method: as §1

SMILES | Log 1/C (Escherichia coli) | Log 1/C (Pseudomonas aeruginosa) | Log 1/C (Enterococcus faecalis [1]) | Log 1/C (Staphylococcus aureus) | Log 1/C (Enterococcus faecalis [2])
O=C(O)c1cn(C2CC2)c2c(Cl)c(N3C[C@@H]4CCCN[C@@H]4C3)c(F)cc2c1=O | 8.05 | 6.25 | 7.16 | 7.75 | –
O=C(O)c1c(=O)c2cc(F)c(N3C[C@@H]4CCCN[C@@H]4C3)c3c2n2c(csc12)CS3 | 7.16 | 5.63 | 6.54 | 6.86 | –
CC(C)(C)N1CCN(c2cc3c(cc2F)c(=O)c(C(=O)O)cn3C2CC2)CC1 | 7.1 | 5.29 | 5.89 | 6.19 | –
O=C(O)c1cn(C2CC2)c2cc(N3C(=O)C=CC3=O)c(F)cc2c1=O | 3.43 | 3.43 | 3.43 | 3.43 | –
O=C(O)c1cn(C2CC2)c2c(Cl)c(N3C[C@H]4CCCN[C@H]4C3)c(F)cc2c1=O | 7.47 | 5.65 | 6.85 | 6.85 | –
CC(C)(C)n1cc(C(=O)O)c(=O)c2cc(F)c(N3CCNCC3)cc21 | 7.06 | 6.14 | 6.44 | 6.44 | –
O=C(O)c1cn(C2CC2)c2cc(N3C[C@@H]4CCCN[C@@H]4C3)c(F)cc2c1=O | 7.12 | 5.92 | 6.21 | 7.12 | –
O=C(O)c1cn(C2CC2)c2c(F)c(N3C[C@H]4CCCN[C@H]4C3)c(F)cc2c1=O | 7.45 | 5.63 | 6.53 | 6.84 | –
O=C(O)c1cn(-c2ccc(F)cc2F)c2nc(N3C[C@@H]4CCCN[C@@H]4C3)c(F)cc2c1=O | 7.5 | 5.09 | 6 | 6.59 | –
C#CCN1CCN(c2c(F)cc3c(=O)c(C(=O)O)cn(C4CC4)c3c2Cl)CC1 | 6.83 | 5.01 | 5.61 | 6.21 | –
C[C@@]12CN(c3c(F)cc4c(=O)c(C(=O)O)cn(C5C[C@@H]5F)c4c3F)C[C@@H]1CCCN2 (stereo not given in full) | 7.46 | 6.25 | – | 7.16 | 6.86
CNn1cc(C(=O)O)c(=O)c2cc(F)c(N3CCN(C)CC3)cc21 [AMIFLOXACIN] | 6.75 | 5.83 | 4.92 | 5.52 | –
O=C(O)c1cn(C2CC2)c2cc(N3CCNCC3)c(F)cc2c1=O [CIPROFLOXACIN] | 7.66 | 6.77 | 6.16 | 6.16 | –
C[C@H]1COc2c(N3CCN(C)CC3)c(F)cc3c(=O)c(C(=O)O)cn1c23.C[C@H]1COc2c(N3CCN(C)CC3)c(F)cc3c(=O)c(C(=O)O)cn1c23.O [LEVOFLOXACIN] | 7.41 | 6.2 | 6.2 | 6.5 | –
CCn1cc(C(=O)O)c(=O)c2cc(F)c(N3CCNC(C)C3)c(F)c21 (stereo not given) [LOMEFLOXACIN] | 7.07 | 5.85 | 5.24 | 5.85 | –
COc1c(N2C[C@@H]3CCCN[C@@H]3C2)c(F)cc2c(=O)c(C(=O)O)cn(C3CC3)c12 [MOXIFLOXACIN] | 7.46 | 5.64 | – | 7.16 | 6.55
CCn1cc(C(=O)O)c(=O)c2cc(F)c(N3CCNCC3)cc21 [NORFLOXACIN] | 6.76 | 5.85 | 5.55 | 5.55 | –
CCn1cc(C(=O)O)c(=O)c2cc(F)c(N3CCN(C)CC3)cc21 [PEFLOXACIN] | 7.05 | 5.82 | 5.52 | 6.12 | –
N[C@@H]1CN(c2c(F)cc3c(=O)c(C(=O)O)cn([C@@H]4C[C@@H]4F)c3c2Cl)CC12CC2 [SITAFLOXACIN ANHYDROUS] | 8.04 | 6.84 | 7.45 | 7.74 | –
C[C@@H]1CN(c2c(F)c(N)c3c(=O)c(C(=O)O)cn(C4CC4)c3c2F)C[C@H](C)N1 [SPARFLOXACIN] | 7.42 | 5.59 | 6.2 | 6.8 | –
